Reference: ChEMBL document CHEMBL4251655 (Eur J Med Chem, 2018)

Legend:
[1] = biological target: Protein kinase C beta type (Homo sapiens) (UniProt P05771); test: Inhibition of recombinant human full length GST-tagged PRKCB2 expressed in insect cells at 1 uM relative to control
Outline: (§1)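 Forty-kinase selectivity panel; each compound tested at a single 1 µM concentration in the presence of 1 mM ATP; result given as percent inhibition.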

[2] = biological target: T1, Interleukin-1 receptor-associated kinase 4 (Homo sapiens) (UniProt Q9NWZ3); test: Inhibition of recombinant full length human His-tagged IRAK4 expressed in baculovirus expression system at 1 uM relative to control; outline: as §1
T1 sequence (whole entry): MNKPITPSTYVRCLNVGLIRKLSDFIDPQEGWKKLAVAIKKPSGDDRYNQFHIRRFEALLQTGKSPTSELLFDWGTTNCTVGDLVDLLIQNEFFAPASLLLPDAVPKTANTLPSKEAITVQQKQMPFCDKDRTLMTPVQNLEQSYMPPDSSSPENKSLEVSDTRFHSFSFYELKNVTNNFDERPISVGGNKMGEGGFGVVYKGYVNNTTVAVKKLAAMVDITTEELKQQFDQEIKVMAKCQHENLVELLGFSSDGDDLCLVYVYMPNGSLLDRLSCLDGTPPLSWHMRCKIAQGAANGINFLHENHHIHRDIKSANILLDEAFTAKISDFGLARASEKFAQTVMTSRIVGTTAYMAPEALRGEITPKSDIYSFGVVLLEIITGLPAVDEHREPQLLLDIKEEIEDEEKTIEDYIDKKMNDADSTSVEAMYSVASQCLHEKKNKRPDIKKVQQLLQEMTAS

[3] = biological target: Vascular endothelial growth factor receptor 2 (Homo sapiens) (UniProt P35968); test: Inhibition of recombinant human His-tagged KDR cytoplasmic domain expressed in baculovirus expression system at 1 uM relative to control; outline: as §1
Sequence of Vascular endothelial growth factor receptor 2 (Homo sapiens) (P35968 whole entry, the tested form may be a part): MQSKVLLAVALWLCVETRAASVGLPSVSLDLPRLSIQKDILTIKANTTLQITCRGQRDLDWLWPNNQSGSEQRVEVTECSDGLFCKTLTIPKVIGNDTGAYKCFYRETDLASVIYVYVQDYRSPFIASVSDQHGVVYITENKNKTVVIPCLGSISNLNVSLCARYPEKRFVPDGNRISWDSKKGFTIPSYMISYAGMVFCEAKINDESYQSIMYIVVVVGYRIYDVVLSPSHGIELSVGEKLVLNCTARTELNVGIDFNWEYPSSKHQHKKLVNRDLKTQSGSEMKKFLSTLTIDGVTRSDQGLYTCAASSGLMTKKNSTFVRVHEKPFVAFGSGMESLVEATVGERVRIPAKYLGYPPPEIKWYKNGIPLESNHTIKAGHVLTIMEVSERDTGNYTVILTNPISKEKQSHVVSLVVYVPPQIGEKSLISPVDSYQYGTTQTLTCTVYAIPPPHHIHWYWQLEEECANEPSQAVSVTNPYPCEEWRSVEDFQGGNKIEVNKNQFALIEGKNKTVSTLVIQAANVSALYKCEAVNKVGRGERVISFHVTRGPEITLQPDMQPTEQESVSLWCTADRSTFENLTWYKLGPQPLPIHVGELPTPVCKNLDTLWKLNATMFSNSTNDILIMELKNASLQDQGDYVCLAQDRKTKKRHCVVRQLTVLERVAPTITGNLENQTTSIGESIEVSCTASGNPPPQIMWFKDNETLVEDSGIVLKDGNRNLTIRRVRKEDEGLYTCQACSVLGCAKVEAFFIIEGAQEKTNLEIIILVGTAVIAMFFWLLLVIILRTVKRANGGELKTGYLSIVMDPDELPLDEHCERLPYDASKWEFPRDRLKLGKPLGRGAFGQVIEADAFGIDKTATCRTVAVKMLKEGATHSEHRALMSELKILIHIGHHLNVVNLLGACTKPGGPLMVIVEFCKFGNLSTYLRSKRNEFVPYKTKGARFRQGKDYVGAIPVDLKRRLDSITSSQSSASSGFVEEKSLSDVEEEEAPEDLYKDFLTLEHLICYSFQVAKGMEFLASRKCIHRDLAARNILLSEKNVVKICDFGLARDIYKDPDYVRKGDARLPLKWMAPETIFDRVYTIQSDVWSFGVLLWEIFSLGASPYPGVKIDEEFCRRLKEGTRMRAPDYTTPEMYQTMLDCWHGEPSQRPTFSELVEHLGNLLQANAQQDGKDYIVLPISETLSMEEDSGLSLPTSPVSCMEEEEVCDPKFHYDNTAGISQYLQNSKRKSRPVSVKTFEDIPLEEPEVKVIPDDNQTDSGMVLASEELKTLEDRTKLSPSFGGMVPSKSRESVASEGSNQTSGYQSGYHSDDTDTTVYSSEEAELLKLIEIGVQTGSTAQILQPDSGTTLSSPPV

[4] = biological target: Ephrin type-A receptor 2 (Homo sapiens) (UniProt P29317); test: Inhibition of recombinant human GST-tagged EPHA2 cytoplasmic domain expressed in baculovirus expression system at 1 uM relative to control; outline: as §1
[5] = biological target: Casein kinase I isoform alpha (Homo sapiens) (UniProt P48729); test: Inhibition of recombinant full length human GST-tagged CSNK1A1 expressed in baculovirus expression system at 1 uM relative to control; outline: as §1
Sequence of Casein kinase I isoform alpha (Homo sapiens) (P48729 2-337 limits assumed): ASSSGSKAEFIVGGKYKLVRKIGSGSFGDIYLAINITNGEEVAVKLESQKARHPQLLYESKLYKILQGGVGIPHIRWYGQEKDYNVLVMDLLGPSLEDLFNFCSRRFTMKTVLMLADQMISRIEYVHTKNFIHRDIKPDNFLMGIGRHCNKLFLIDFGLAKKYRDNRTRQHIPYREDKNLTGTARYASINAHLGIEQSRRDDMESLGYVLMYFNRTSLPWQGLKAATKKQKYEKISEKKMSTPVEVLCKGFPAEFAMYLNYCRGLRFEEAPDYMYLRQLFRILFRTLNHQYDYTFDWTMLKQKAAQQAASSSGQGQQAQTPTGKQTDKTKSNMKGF

[6] = biological target: Angiopoietin-1 receptor (Homo sapiens) (UniProt Q02763); test: Inhibition of recombinant human GST-tagged TEK (817 to 1101 residues) expressed in baculovirus expression system at 1 uM relative to control; outline: as §1
[7] = biological target: Tyrosine-protein kinase ABL1 (Homo sapiens) (UniProt P00519); test: Inhibition of recombinant human His-tagged ABL1 expressed in baculovirus expression system at 1 uM relative to control; outline: as §1
Sequence of Tyrosine-protein kinase ABL1 (Homo sapiens) (P00519 whole entry, the tested form may be a part): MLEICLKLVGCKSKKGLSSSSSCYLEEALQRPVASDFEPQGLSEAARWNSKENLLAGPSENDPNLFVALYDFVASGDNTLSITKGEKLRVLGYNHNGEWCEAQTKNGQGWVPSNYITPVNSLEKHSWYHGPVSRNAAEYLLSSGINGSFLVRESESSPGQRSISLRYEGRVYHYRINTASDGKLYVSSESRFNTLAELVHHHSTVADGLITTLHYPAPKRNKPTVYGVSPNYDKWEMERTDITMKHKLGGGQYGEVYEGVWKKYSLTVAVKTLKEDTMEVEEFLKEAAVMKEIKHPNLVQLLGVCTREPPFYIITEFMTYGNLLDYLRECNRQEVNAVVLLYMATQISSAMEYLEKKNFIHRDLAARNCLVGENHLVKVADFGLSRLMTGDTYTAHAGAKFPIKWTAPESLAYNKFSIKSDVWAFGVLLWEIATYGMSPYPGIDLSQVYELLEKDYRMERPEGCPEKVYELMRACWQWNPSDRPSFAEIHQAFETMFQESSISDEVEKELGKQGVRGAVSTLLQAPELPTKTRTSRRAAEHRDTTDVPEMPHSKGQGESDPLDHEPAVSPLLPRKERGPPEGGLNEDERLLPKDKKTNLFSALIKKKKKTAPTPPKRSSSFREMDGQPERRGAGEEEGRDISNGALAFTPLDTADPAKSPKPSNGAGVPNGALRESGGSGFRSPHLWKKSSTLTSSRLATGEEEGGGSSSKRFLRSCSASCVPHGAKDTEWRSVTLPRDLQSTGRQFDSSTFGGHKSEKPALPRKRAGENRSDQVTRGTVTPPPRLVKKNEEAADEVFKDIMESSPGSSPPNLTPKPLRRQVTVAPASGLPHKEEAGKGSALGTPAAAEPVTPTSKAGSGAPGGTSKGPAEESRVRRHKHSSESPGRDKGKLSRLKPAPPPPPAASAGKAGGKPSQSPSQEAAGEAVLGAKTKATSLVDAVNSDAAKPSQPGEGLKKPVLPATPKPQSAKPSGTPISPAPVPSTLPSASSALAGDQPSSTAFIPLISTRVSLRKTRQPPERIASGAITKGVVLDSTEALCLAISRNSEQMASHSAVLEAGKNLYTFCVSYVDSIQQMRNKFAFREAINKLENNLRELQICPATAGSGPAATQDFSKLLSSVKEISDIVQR

[8] = biological target: Rho-associated protein kinase 1 (Homo sapiens) (UniProt Q13464); test: Inhibition of recombinant human GST-tagged ROCK1 (1 to 535 residues) expressed in baculovirus expression system at 1 uM relative to control; outline: as §1
[9] = biological target: T2, Serine/threonine-protein kinase Chk1 (Homo sapiens) (UniProt O14757); test: Inhibition of recombinant full length human His-tagged CHEK1 expressed in baculovirus expression system at 1 uM relative to control; outline: as §1
T2 sequence (whole entry): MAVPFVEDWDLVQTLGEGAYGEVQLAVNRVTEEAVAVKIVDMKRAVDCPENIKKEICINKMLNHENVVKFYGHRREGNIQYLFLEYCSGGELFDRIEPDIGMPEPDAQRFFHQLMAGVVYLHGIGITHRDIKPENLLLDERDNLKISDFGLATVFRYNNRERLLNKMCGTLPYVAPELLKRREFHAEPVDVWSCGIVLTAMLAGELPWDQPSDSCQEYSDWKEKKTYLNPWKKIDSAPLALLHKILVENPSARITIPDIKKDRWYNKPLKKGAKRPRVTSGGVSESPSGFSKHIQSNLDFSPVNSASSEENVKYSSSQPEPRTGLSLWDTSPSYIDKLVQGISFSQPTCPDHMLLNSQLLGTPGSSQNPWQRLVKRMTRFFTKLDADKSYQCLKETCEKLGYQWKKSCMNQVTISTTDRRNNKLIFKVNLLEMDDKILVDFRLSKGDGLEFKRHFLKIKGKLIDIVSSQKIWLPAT

[10] = biological target: Serine/threonine-protein kinase Chk2 (Homo sapiens) (UniProt O96017); test: Inhibition of recombinant full length human His-tagged CHEK2 expressed in baculovirus expression system at 1 uM relative to control; outline: as §1
Sequence of Serine/threonine-protein kinase Chk2 (Homo sapiens) (O96017 whole entry): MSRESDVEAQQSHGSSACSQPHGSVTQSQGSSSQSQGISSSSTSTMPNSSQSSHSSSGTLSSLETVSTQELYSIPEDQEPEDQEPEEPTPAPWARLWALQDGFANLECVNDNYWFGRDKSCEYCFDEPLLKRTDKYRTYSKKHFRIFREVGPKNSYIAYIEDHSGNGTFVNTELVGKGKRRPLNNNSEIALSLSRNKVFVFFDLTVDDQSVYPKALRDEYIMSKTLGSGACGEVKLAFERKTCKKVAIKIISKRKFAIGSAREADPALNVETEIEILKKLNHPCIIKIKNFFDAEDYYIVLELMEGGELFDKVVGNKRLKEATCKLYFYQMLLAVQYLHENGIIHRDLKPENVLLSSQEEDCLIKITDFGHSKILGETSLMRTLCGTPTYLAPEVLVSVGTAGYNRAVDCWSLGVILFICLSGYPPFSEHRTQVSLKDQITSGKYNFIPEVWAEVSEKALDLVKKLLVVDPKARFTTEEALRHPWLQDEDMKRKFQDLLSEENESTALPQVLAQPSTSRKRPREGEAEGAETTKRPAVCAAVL

[11] = biological target: Glycogen synthase kinase-3 beta (Homo sapiens) (UniProt P49841); test: Inhibition of recombinant human full length His-tagged GSK3beta expressed in baculovirus expression system at 1 uM relative to control; outline: as §1
Sequence of Glycogen synthase kinase-3 beta (Homo sapiens) (P49841 whole entry, looked up): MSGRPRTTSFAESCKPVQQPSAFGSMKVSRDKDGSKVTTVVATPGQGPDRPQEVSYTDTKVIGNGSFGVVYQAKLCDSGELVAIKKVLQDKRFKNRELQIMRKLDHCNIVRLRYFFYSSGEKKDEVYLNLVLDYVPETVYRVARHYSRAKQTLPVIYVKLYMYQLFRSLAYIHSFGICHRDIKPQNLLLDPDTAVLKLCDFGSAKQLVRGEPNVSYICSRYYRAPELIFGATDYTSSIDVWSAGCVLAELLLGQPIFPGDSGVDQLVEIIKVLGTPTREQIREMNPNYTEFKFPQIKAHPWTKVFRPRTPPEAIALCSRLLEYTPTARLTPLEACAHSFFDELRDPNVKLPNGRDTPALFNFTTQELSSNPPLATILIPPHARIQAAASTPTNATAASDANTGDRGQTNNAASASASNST

[12] = biological target: T3, 3-phosphoinositide-dependent protein kinase 1 (Homo sapiens) (UniProt O15530); test: Inhibition of recombinant human full length His-tagged PDPK1 expressed in baculovirus expression system at 1 uM relative to control; outline: as §1
T3 sequence (whole entry): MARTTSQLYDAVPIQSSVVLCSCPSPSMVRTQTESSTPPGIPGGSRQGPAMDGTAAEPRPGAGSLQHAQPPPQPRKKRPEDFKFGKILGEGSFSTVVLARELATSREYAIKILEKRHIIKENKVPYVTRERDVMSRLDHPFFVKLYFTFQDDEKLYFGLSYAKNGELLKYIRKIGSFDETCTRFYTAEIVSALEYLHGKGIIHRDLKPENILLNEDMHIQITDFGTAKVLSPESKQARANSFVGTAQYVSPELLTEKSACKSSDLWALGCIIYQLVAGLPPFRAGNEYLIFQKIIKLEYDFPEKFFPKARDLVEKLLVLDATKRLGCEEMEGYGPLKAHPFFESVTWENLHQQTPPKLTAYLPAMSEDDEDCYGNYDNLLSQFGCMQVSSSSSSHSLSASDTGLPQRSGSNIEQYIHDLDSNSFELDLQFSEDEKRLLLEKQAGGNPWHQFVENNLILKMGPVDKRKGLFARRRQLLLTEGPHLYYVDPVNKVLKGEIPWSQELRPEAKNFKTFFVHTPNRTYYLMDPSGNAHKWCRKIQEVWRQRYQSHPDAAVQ

[13] = biological target: Myosin light chain kinase 2, skeletal/cardiac muscle (Homo sapiens) (UniProt Q9H1R3); test: Inhibition of recombinant human full length GST-tagged MYLK2 expressed in baculovirus expression system at 1 uM relative to control; outline: as §1
Sequence of Myosin light chain kinase 2, skeletal/cardiac muscle (Homo sapiens) (Q9H1R3 whole entry): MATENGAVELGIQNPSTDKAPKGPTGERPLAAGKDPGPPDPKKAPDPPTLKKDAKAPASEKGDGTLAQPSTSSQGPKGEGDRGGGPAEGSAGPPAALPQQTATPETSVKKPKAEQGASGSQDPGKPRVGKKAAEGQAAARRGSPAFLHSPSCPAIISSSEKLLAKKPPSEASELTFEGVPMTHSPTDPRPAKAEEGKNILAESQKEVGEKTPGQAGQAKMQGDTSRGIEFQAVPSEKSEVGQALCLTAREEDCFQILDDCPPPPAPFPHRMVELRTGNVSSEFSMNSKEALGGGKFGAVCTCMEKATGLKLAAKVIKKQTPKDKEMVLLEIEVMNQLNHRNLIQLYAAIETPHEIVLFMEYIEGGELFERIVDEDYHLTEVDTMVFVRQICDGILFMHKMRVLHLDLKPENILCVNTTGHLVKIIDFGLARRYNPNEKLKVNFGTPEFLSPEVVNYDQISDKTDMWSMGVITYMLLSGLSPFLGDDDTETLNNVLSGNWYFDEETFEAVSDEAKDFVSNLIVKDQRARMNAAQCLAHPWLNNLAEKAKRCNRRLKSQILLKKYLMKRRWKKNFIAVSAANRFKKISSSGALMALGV

[14] = biological target: MAP kinase-activated protein kinase 2 (Homo sapiens) (UniProt P49137); test: Inhibition of recombinant full length human His-tagged MAPKAPK2 expressed in Escherichia coli at 1 uM relative to control; outline: as §1
[15] = Lipophilicity, log D at pH 7.4 by shake flask method; conditions: buffer
[16] = biological target: CDK2/Cyclin A2 (Homo sapiens) (UniProt P24941+P20248); test: Inhibition of recombinant full length human His-tagged CDK2/Cyclin-A expressed in baculovirus expression system at 1 uM relative to control; outline: as §1

Sequence of Protein kinase C beta type (Homo sapiens) (P05771 2-671 limits assumed): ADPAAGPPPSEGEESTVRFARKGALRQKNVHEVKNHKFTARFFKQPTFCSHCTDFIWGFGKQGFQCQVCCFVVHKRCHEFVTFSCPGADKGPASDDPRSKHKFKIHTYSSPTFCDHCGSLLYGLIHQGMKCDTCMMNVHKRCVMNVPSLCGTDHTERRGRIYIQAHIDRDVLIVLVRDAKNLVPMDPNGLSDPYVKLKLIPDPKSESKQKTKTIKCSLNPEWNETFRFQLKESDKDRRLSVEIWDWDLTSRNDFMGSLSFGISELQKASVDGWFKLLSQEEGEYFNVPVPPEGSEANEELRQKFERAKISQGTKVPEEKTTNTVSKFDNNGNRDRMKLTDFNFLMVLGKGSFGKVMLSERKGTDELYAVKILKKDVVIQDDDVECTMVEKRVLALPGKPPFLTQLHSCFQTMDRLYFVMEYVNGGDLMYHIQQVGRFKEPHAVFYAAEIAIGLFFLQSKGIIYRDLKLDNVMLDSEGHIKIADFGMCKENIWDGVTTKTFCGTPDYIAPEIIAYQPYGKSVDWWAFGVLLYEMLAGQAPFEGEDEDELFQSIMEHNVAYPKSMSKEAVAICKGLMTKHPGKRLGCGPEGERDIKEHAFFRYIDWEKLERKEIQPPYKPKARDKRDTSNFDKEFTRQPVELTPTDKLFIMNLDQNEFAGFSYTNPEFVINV

SMILES	inhibition [1] [%]	inhibition [2] [%]	inhibition [3] [%]	inhibition [4] [%]	inhibition [5] [%]	inhibition [6] [%]	inhibition [7] [%]	inhibition [8] [%]	inhibition [9] [%]	inhibition [10] [%]	inhibition [11] [%]	inhibition [12] [%]	inhibition [13] [%]	inhibition [14] [%]	logD [15]	inhibition [16] [%]
COc1ccc(S(C)(=O)=O)cc1C(=O)Nc1cccc(-c2nncn2C(C)C)n1	5	3	-4	0	-3	8	-4	1	1	48	-1	-2	0	6	1.3	4
COc1cc(C)c(S(N)(=O)=O)cc1C(=O)Nc1cccc(-c2nncn2C(C)C)n1	9	2	8	-1	0	2	4	-3	8	87	6	-2	7	7	1.6	5
COc1ccc(S(N)(=O)=O)cc1C(=O)Nc1cccc(-c2nncn2C(C)C)n1	12	-9	-1	0	0	2	-3	7	-4	73	0	-6	1	13	1.2 to 1.3	5
COc1cc(C)c(S(C)(=O)=O)cc1C(=O)Nc1cccc(-c2nncn2C(C)C)n1	12	4	7	0	-1	-3	-6	11	2	76	3	11	3	-1	1.7	2
COc1cc(C)c(C(N)=O)cc1C(=O)Nc1cccc(-c2nncn2C(C)C)n1	3	-2	57	1	15	-1	16	5	17	76	7	10	0	0	1.6	57
COc1ccc(C(N)=O)cc1C(=O)Nc1cccc(-c2nncn2C(C)C)n1	9	-1	59	-1	6	1	16	11	34	45	0	7	7	10	1.5	33
